The record followed here is ChEMBL document CHEMBL1131126, “Naamidine A is an antagonist of the epidermal growth factor receptor and an in vivo active antitumor agent” (J Med Chem, 1998).

Holding throughout (format): functional
For one test, the species on record is Mus musculus. Description: Selectivity for EGF over insulin receptors. In short, it runs like this: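 Ratio of insulin-stimulated IC50 to EGF-stimulated IC50, both from [3H]thymidine incorporation in EGF receptor-transfected NIH3T3 cells (1 h preincubation, 16 h mitogen stimulation, 1-h label).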
In test [1] the test system is A-431. As to the kind of experiment: In vivo inhibitory activity against A431 tumor implanted in athymic mice at 3.13 mg/kg […]. To be noted: Mus musculus. In short, it runs like this:
(§1)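 A431 squamous carcinoma cells (EGF receptor-overexpressing) implanted under the kidney capsule of athymic mice, N = 6 per group. Dosed once daily for 5 days starting the day after implantation. Tumor size assessed 7 days after implantation; result given as % inhibition of tumor growth, with deaths counted per group.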

The test system of test [2] is A-431. As to the kind of experiment: In vivo inhibitory activity against A431 tumor implanted in athymic mice at 25 mg/kg […]. To be noted: Mus musculus. Put shortly:
as §1

Test [3] relates to A-431. As to the kind of experiment: In vivo inhibitory activity against A431 tumor implanted in athymic mice at 50 mg/kg […]. To be noted: Mus musculus. In short, it runs like this: as §1
The test system of test [4] is A-431. As to the kind of experiment: In vivo inhibitory activity against A431 tumor implanted in athymic mice at 12.5 mg/kg […]. To be noted: Mus musculus. Put shortly:
as §1

Take `COc1ccc(Cc2cn(Cc3ccc(O)cc3)c(NC3=NC(=O)N(C)C3=O)n2)cc1`: in the test filed under Mus musculus, the Selectivity worked out at 0.43.

Regarding `COc1ccc(Cc2cn(Cc3ccc(OC)cc3)c(NC3=NC(=O)N(C)C3=O)n2)cc1`, in the test filed under Mus musculus, the Selectivity is 0.18.

In the test with A-431 [1], `COc1ccc(Cc2nc(NC3=NC(=O)N(C)C3=O)n(C)c2Cc2ccc(O)cc2)cc1` yielded an inhibition in vivo at 3.13 mg/kg of 35%. Besides, in the test with A-431 [2], 25 mg/kg produced 87.4% inhibition in vivo. At 50 mg/kg the inhibition in vivo in the test with A-431 [3] was 96.4%. Besides, the Selectivity in the test listed under Mus musculus was found to be 21. In the test with A-431 [4], this molecule gave an inhibition in vivo at 12.5 mg/kg of 52%.
